Structures are written as SMILES. Calls of active or inactive are those of the source. The calls are words filed in the database; no cut-off is given here.

The test system of assay [1] is HCC1806. Description: Cell cycle arrest in human HCC1806 cells assessed as decrease in cell population at S phase at 2.5 to 5 uM measured after 12 hrs by flowcytometry method. The format is functional, cell-based. Particulars: dose 2.5-5 µM. Put shortly:
(§1)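 HCC1806 cells were treated with the compound for 12 h. Cell-cycle distribution was determined by flow cytometry, and the phase fractions were quantified from experimental duplicates with SD.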

Assay [2] concerns HCC1806. Briefly: Cell cycle arrest in human HCC1806 cells assessed as increase in p21 accumulation at 2.5 to 5 uM measured after 12 hrs by western blot assay. The class given is functional, cell-based. Particulars: dose 2.5-5 µM. Put shortly: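 HCC1806 cells were exposed to the compound for 12 h. p21 protein level was detected by immunoblotting, with β-actin as the loading control.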

Assay [3] has as its system NCI-H1975. Description: Anticancer activity against human NCI-H1975 cells assessed as inhibition of cell growth at 10 uM measured by SRB method. The class given is functional.
Assay [4] deals with HCC1806. Description: Anticancer activity against human HCC1806 cells assessed as inhibition of cell proliferation. The format is functional, cell-based.
Assay [5] has as its system HeLa. Description: Anticancer activity against human HeLa cells assessed as inhibition of cell proliferation. The format is functional, cell-based.
Assay [6] deals with HCC1806. Briefly: Cell cycle arrest in human HCC1806 cells assessed as increase in cell population at G2/M phase at 2.5 to 5 uM measured after 12 hrs by flowcytometry method. The class given is functional, cell-based. The note with it: dose 2.5-5 µM. Put shortly:
as §1

The subject of assay [7] is HCT-116. Briefly: Anticancer activity against human HCT-116 cells assessed as inhibition of cell proliferation. The class given is functional, cell-based.
Assay [8] has as its system HCC1806. Description: Anticancer activity against human HCC1806 cells assessed as inhibition of cell proliferation at 2 to 10 uM measured after 48 hrs by SRB assay. The format is functional, cell-based. The note with it: dose 2-10 µM. Put shortly:
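HCC1806 cells were exposed to the compound for 24, 48 and 72 h. Proliferation inhibition rate was read by SRB assay at each time point. Experimental triplicates, shown with SD.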

Assay [9] concerns HCC1806. Briefly: Anticancer activity against human HCC1806 cells assessed as inhibition of cell growth at 10 uM measured by SRB method. The class given is functional.
The subject of assay [10] is A549. Briefly: Anticancer activity against human A549 cells assessed as inhibition of cell proliferation. The class given is functional, cell-based.
In assay [11] the test system is MDA-MB-231. Briefly: Anticancer activity against human MDA-MB-231 cells assessed as inhibition of cell growth at 10 uM measured by SRB method. The class given is functional.
The subject of assay [12] is HCC1806. Briefly: Cell cycle arrest in human HCC1806 cells assessed as decrease in cell population at G1 phase at 2.5 to 5 uM measured after 12 hrs by flowcytometry method. The class given is functional, cell-based. Particulars: dose 2.5-5 µM. Put shortly: as §1

Take `CN1CCN(c2ccc(C3=NN(S(=O)(=O)c4ccc(C#N)cc4)C(c4ccc(N(C)C)cc4)C3)cc2)CC1` (stereo unspecified): the result in assay [1], in assay [2], in [6], in [8] and in assay [12] was Active. Moreover, the results for the inhibition at 10 µM in assay [3], in assay [9] and in [11] were 100%, 99.8% and 99.8%, respectively. The IC50 turned out to be 2.99 µM in assay [4], 3 µM in [5], 3.6 µM in assay [7] and 3.6 µM in assay [10].

On to `CN1CCN(c2ccc(C3=NN(C(=O)/C=C/c4ccccc4)C(c4ccc(N(C)C)cc4)C3)cc2)CC1` (stereo unspecified), for which the figures for the inhibition at 10 µM in [3], in assay [9] and in assay [11] were 81%, 71% and 35.9%, respectively. The IC50 in assay [4] was 9.05 µM; in [5], above 10 µM; in [7], above 10 µM; in [10], above 10 µM.

Take `CN1CCN(c2ccc(C3=NN(S(=O)(=O)c4ccc(Br)cc4)C(c4ccc(N(C)C)cc4)C3)cc2)CC1` (stereo unspecified): the figures for the inhibition at 10 µM in assay [3], in [9] and in [11] were 70.8%, 87.1% and 23.7%, respectively. Moreover, the IC50 in assay [4] is 8.65 µM; in [5] it was above 10 µM; in assay [7], above 10 µM; in assay [10] it was above 10 µM.
